Among the data in ChEMBL document CHEMBL1137400, “Dopamine/serotonin receptor ligands. 13: Homologization of a benzindoloazecine-type dopamine receptor antagonist modulates the affinities for dopamine D(1)-D(5) receptors” (J Med Chem, 2006) are Ki and Activity values, retold here.

The target of assay [1] is T1, D(4) dopamine receptor (Homo sapiens, UniProt P21917).
T1 sequence (P21917 whole entry): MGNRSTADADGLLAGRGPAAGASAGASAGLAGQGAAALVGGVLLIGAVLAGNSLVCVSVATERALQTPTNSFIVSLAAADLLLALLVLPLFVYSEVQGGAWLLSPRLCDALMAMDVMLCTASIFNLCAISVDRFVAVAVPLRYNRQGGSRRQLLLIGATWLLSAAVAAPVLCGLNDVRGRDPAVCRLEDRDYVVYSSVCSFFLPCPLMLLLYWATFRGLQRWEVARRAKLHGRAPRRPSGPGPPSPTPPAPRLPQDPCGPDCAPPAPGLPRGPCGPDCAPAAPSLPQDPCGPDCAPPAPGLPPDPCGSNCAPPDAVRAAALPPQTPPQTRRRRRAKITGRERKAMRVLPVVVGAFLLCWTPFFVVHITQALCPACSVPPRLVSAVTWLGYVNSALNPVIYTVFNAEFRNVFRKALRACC
The experiment in a line: (§1) Displacement of [3H]spiperone from human D4 dopamine receptor expressed in CHO cells. It counts as cell-based. An outline of the steps: (§2)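 Human cloned receptors stably expressed: D1 in HEK293 cells with [3H]SCH 23390, and D4.4 in CHO cells with [3H]spiperone. Radioligand displacement was run in 96-well format, incubated 90 min at 27 °C and stopped by rapid filtration. At least two independent experiments, each in triplicate. Ki was calculated from IC50 by Cheng–Prusoff. "No activity" means under 70% displacement at 10^-5 M.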

Assay [2] has as its target D(3) dopamine receptor (Homo sapiens, UniProt P35462). Briefly: Displacement of [3H]spiperone from human D3 receptor expressed in CHO cells. Format: cell-based. The procedure, abridged: (§3)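 Human D2L or D3 receptors stably expressed in CHO cells; [3H]spiperone displacement in 96-well format. Incubation 90 min at 27 °C, ended by rapid filtration. IC50 was converted to Ki by Cheng-Prusoff. At least two independent experiments, each run in triplicate.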
On the technique in general: Displacement assays read how much labelled ligand stays bound in the presence of the test substance.

The target in assay [3] is T2, D(4) dopamine receptor (Homo sapiens) (UniProt P21917).
T2 sequence (whole entry): T1 sequence (P21917 whole entry)
The description is as §1. Format: cell-based. An outline of the steps:
as §2

For assay [4], the target named is T3, D(1B) dopamine receptor (Homo sapiens, UniProt P21918). Briefly: Displacement of [3H]SCH 23390 from human D5 dopamine receptor expressed in HEK293 cells. It counts as cell-based. An outline of the steps:
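Radioligand binding with [3H]SCH 23390 on human D5 stably expressed in HEK293 cells, in 96-well format. Incubation 90 min at 27 °C, stopped by rapid filtration. Ki was calculated from IC50 by Cheng-Prusoff. At least two independent experiments, each in triplicate.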

Assay [5] has as its target T3, D(1B) dopamine receptor. The experiment in a line: Activity at human D5 dopamine receptor expressed in HEK293 cells by calcium fluorescence assay. Format: functional, cell-based.
Assay [6] concerns the target T4, D(2) dopamine receptor (Homo sapiens, UniProt P14416). The experiment in a line: Activity at human D2L dopamine receptor expressed in HEK293 cells by calcium fluorescence assay. Format: functional, cell-based.
In assay [7] the target is T5, D(1A) dopamine receptor (Homo sapiens, UniProt P21728). Briefly: Activity at human D1 dopamine receptor expressed in HEK293 cells by calcium fluorescence assay. Format: functional, cell-based. An outline of the steps:
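Human D1 stably expressed in HEK293 cells. Intracellular Ca2+ was read by fluorescence. Compounds were first checked for any Ca2+ rise on their own, then tested for concentration-dependent suppression of the signal induced by the agonist SKF 38393. Ki was taken from the sigmoidal inhibition curve. Means of three experiments of six values each (±SEM), or of two experiments.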

The target in assay [8] is T4, D(2) dopamine receptor. Briefly: Displacement of [3H]spiperone from human D2L dopamine receptor expressed in CHO cells. Format: cell-based. The procedure, abridged: as §3
The target of assay [9] is T5, D(1A) dopamine receptor. Briefly: Displacement of [3H]SCH 23390 from human D1 dopamine receptor expressed in HEK293 cells. It counts as cell-based. An outline of the steps:
as §2

Structures are written as SMILES. Activity calls are given as the source filed them. The calls are words filed in the database; no cut-off is given here.

T3 sequence (P21918 whole entry): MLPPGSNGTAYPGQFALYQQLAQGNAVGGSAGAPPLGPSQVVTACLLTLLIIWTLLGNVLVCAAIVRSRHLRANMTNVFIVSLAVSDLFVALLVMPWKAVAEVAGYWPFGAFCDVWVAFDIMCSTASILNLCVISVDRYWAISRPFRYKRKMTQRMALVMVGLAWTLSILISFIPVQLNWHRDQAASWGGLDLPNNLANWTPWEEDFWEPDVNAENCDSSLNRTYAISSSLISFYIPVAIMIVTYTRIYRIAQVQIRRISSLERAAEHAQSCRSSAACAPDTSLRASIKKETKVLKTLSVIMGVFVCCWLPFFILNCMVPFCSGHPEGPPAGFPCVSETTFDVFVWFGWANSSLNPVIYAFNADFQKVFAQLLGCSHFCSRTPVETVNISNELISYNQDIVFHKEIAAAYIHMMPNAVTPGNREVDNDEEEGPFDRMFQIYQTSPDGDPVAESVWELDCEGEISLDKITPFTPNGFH
T4 sequence (P14416 whole entry): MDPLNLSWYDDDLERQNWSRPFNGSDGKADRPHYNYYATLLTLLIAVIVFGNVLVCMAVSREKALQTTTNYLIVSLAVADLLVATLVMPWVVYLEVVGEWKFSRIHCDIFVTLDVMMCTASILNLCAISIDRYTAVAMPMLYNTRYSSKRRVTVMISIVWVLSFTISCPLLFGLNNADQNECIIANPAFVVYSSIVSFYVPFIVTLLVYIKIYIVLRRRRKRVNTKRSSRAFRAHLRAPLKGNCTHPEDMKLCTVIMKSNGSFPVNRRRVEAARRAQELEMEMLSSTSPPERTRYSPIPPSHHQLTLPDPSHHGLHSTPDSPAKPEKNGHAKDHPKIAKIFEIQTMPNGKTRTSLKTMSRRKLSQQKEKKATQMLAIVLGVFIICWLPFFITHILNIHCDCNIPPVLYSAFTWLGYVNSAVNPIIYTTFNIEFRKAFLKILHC
T5 sequence (P21728 whole entry): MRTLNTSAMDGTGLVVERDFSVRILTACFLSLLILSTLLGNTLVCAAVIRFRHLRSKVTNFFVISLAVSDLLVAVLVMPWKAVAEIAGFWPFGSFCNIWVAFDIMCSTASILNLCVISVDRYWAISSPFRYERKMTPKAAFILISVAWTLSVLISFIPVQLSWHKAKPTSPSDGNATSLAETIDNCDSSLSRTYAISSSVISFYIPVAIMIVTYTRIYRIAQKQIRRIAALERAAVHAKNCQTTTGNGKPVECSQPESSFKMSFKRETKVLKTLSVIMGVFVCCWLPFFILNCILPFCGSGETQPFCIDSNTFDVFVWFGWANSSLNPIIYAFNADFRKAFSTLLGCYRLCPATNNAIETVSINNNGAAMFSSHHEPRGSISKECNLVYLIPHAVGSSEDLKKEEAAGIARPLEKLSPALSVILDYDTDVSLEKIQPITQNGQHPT
Chain of D(3) dopamine receptor (P35462 whole entry): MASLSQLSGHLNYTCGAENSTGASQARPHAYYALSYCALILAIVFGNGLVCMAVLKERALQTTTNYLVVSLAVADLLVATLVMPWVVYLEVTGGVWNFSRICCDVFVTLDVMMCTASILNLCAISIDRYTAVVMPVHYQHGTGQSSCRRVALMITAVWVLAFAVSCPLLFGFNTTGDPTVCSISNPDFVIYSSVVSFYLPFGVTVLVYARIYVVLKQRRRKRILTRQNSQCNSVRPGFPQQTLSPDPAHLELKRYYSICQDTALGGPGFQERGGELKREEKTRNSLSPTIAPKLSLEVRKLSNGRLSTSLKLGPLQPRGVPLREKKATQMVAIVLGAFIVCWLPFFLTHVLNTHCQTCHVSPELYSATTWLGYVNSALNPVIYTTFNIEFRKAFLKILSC

Turning to `CN1CCc2ccccc2Cc2[nH]c3ccccc3c2CC1`, the Ki (as a rule, a measure of affinity in units of concentration, obtained from inhibition or displacement) in [1] came out at 108 nM; in assay [2], 25.9 nM.

As to `c1ccc2c(c1)CCN1CCCc3c([nH]c4ccccc34)C21` (centres undefined), the outcome in assay [3], in assay [4], in assay [5], in [2], in assay [6] and in [7] was inactive. Further, the outcome in assay [8] and in [9] was inactive.

With `CN1CCCc2ccccc2Cc2[nH]c3ccccc3c2CC1`, the Ki in [1] worked out at 98.4 nM; in assay [4], 0.61 nM; in assay [5], 2.8 nM; in assay [2], 278 nM; in assay [6], 1.5 nM; in assay [7], 2.8 nM. For the same compound, the Ki was determined as 14.5 nM in assay [8] and 2.2 nM in [9].

`c1ccc2c(c1)CCCN1CCc3c([nH]c4ccccc34)C21` (centres undefined): the outcome in assay [3], in assay [4], in assay [5], in assay [2], in [6] and in assay [7] was inactive. Besides, the outcome in [8] and in [9] was inactive.

As to `CN1CCCc2c([nH]c3ccccc23)Cc2ccccc2CC1`, the Ki in assay [1] was 184 nM; in [4], 92 nM; in assay [5] it was 71.6 nM; in assay [2] it was 521 nM; in [6], 38 nM; in assay [7], 304 nM. Also, the inhibitory constant (Ki) in assay [8] was 143 nM; in assay [9], 163 nM.
